# Bioassay records (PubChem BioAssay)
# MPTP inh – mitochondrial permeability transition pore inhibitors, primary screen, biochemical, isolated mouse mitochondria, absorbance. 360,000 tested, 1.4% active. inhibition, % at 10 µM. Ca2+ swelling absorbance, 30 min;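 active = inhibition of 50% or more, scaled per plate between neutral and stimulator controls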;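 also: 0% = DMSO wells given calcium and 100% = 1 mM EGTA wells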
# T cruzi inh – inhibitors of intracellular T. cruzi growth, primary screen, luminescence, NIH3T3 host cells. T. cruzi beta-gal in NIH3T3, 90 h. inhibition, % (test concentration not listed). 300,000 tested, 1.4% active;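 active = mean inhibition across valid replicates above about 55%, limit read from the data; inconclusive = mean below that limit but half or more replicates reach it; inactive = mean below it, under half of replicates reach it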;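 also: signal also drops with host cell toxicity which is not excluded here; 0% = plate median of DMSO wells and 100% = zero luminescence signal; higher percent means less beta-gal luminescence so fewer parasites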
#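 Assay system: NIH/3T3 fibroblasts plus reporter T. cruzi. Amount: NIH/3T3 cells, 5,000 per well. Buffer or medium: DMEM, 2% fetal bovine serum. Doses: compound pinned at 50 nL/well, DMSO. Schedule: ≥90 h infection period, 3 h prior cell attachment. Signal: luminescent β-galactosidase signal after 60 min lysis. Read-out: parasite load inhibition, %.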
# Redox H2O2 prof – compounds producing H2O2 with reducing agent – biochemical, NIH compound library profiling, artefact control for MLSCN library redox annotation, primary screen; activation, % at 10 µM; AID 878, 2007; 200,000 tested, 0.03% active; DTT-dependent redox cycling H2O2, phenol red/HRP absorbance; 100% = 100 µM peroxide control, 0% = buffer;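 active = activation of at least 50% relative to the plate's high and low controls in the primary single-dose screen; inactive = activation below 50%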;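 also: compound incubated with DTT at 0.8 mM final as the reducing agent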
# L major viab – Leishmania major promastigote growth inhibition, primary screen; AID 1063, 2008; Leishmania major promastigotes, resazurin fluorescence viability; inhibition, % at 10 µM; 200,000 tested, 9% active; in the data active = inhibition above about 50%;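 also: promastigotes grown with compound for 44 hours at 28 °C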
# Hep lipid drop – inhibitors of hepatocyte lipid droplet formation, primary screen, imaging, high-throughput imaging, BODIPY stain. 240,000 tested, 0.4% active. inhibition, % at 6.5 µM. AML12 mouse hepatocytes, oleate lipid droplets. AID 1656, 2009;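 active = lipid droplet intensity inhibited by at least 50%, with more than 500 cells counted; inconclusive = wells with under 300 cells, treated as cytotoxic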
#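 material = mouse AML12 hepatocyte cell line, fixed after treatment | also added = 100 µM oleic acid challenge | doses = compound at 6.5 µM only | schedule = overnight exposure | technique = Image-based BODIPY and DAPI two-channel analysis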
# Rh123 counter – fluorescence retest of MPTP screen hits in isolated mitochondria, single concentration | shares compounds with MPTP inh | membrane potential, Rhodamine 123 fluorescence | inhibition, % at 10 µM | 5,000 tested, 78% active | AID 624504, 2012; in the data active = inhibition above about 22%;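 also: 0% = DMSO vehicle and 100% = positive control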
# MPTP abs DR – mitochondrial permeability transition pore inhibitors, dose response, biochemical, absorbance, uHTS hits; shares compounds with MPTP inh; isolated mitochondria swelling; IC50, µM; 780 tested, 58% active; in the data active = IC50 below about 20 µM
# MPTP counter DR – fluorescent counter-screen in isolated mitochondria, dose response, counter-screen for MPTP inhibitor project, biochemical, fluorescence, uHTS hits; shares compounds with MPTP inh; isolated mitochondria counterscreen, fluorescence read-out; IC50, µM; 780 tested, 49% active; AID 651564, 2012; in the data active = IC50 below about 80 µM
# * hit, by the source's call; i = inactive; ? = inconclusive; nt = no result given; + = active, no number; ! = a repeat was not active. The sample as a whole holds a higher share of hits than the screen did.
SMILES,MPTP inh,T cruzi inh,Redox H2O2 prof,L major viab,Hep lipid drop,Rh123 counter,others
COc1cc(CCN)ccc1O,-1,nt,nt,nt,nt,nt,
O=C(c1ccco1)N1Cc2ccccc2-n2nncc2C1,0,nt,nt,nt,nt,nt,
COc1cc2c(cc1OC)C13CCN4CC5=CCOC6CC(=O)N2C1C6C5C3C4 (stereo not given) (tested in a mixture with another compound),-2,nt,nt,nt,nt,nt,
O=C(CNC(=O)c1ccc(Cl)cc1)Nc1ccc(Br)cc1C(=O)c1ccccc1,50*,-7,2,-11,-7,67*,
FC(F)(F)c1cccc(C2NCc3ccccc3-n3cccc32)c1 (stereo not given),2,13,nt,nt,-14,nt,
Nc1c2c(nc3sc4c(c13)CCCC4)CCCC2,55*,33,0,92*,2,80*,
CCCCCCCSc1cc(OC)c(CCN(C)C)cc1OC,103*,40,1,100*,nt,-13,
Oc1c(Br)c(Br)c(Br)c(Br)c1Br,67*,nt,nt,nt,nt,87*,
c1ccc2c(CCN3CCCCC3)c[nH]c2c1,-2,nt,nt,nt,nt,nt,
Cc1cc(O)c2c3c(c(=O)oc2c1)CCC(C)C3 (stereo not given),57*,5,nt,nt,18,89*,
CCN1C[C@]2(COC)CC[C@H](O)[C@]34C1[C@](O)([C@@H](OC)[C@H]23)[C@@]1(O)C[C@H](OC)[C@H]2C[C@@H]4[C@@H]1[C@H]2OC,2,nt,nt,nt,nt,nt,
Cc1ccc(-c2cc(-c3ccc(C)cc3)[n+](-c3ccc(C(=O)O)cc3)c(-c3ccc(C)cc3)c2)cc1,0,2,nt,nt,nt,nt,
CNC(=O)Oc1cccc2ccccc12,2,-2,nt,nt,-22,nt,
CNCCc1nc(N)n[nH]1,-2,-10,0,-2,-7,nt,
CN(Cc1cccc(-c2ccncc2)c1)C(=O)Oc1ccccc1Cl,47,nt,nt,nt,nt,nt,
O=c1oc2ccccc2c(O)c1C(c1ccc([N+](=O)[O-])cc1)c1c(O)c2ccccc2oc1=O,42,-17,0,-15,7,nt,
CC(C)c1ccc(C(c2c(O)c3ccccc3oc2=O)c2c(O)c3ccccc3oc2=O)cc1,78*,nt,nt,nt,nt,2,MPTP abs DR=3.9*;MPTP counter DR=<2.5*
COC(=O)CC1=C(C(=O)OC)C2(C(=O)Nc3c(C)cccc32)C(C#N)=C(N)O1 (stereo not given),1,-29,-1,2,0,nt,
C[N+]1=C(/C=C/Nc2ccccc2)C(C)(C)c2ccccc21,3,-13,1,34,-13,nt,
CN1OCC2Cn3c(nc4ccccc43)C21 (stereo not given),0,nt,nt,nt,nt,nt,
C/C(CC(c1ccccc1)c1c(O)c2ccccc2oc1=O)=N\Nc1ccc([N+](=O)[O-])cc1[N+](=O)[O-] (stereo not given),90*,11,nt,nt,-1,77*,
CC(N)Cc1c[nH]c2ccc(OCc3cccs3)cc12 (stereo not given),82*,19,nt,nt,nt,-11,MPTP abs DR=9.8*;MPTP counter DR=>80
CNCC[C@H](Oc1cccc2ccccc12)c1cccs1,94*,9,nt,nt,-5,-13,MPTP abs DR=3.9*;MPTP counter DR=68*
CC(C)NCC(O)c1ccc(C2CCCC2)cc1 (stereo not given),96*,4,0,92*,0,-8,MPTP abs DR=16*;MPTP counter DR=>80
CSc1ncc(/C=C2/C(=O)NC(=O)N(C3CCCCC3)C2=O)cn1,90*,-3,1,-4,nt,-10,MPTP abs DR=3.4*;MPTP counter DR=>80
SMILES,MPTP inh,T cruzi inh,Redox H2O2 prof,L major viab,Hep lipid drop,Rh123 counter,others
Oc1c(Cl)cccc1Cc1cc(Cl)cc(Cl)c1O,81*,nt,nt,nt,nt,64*,
COc1cccc(CCNCc2ccc(SC)cc2)c1,88*,?,0,51*,-36,-11,MPTP abs DR=13*;MPTP counter DR=>80
CC(C)COC(=O)N1Cc2ccccc2-n2nncc2C1,2,nt,nt,nt,nt,nt,
CCCCCSc1cc(OC)c(CCN)cc1OC,97*,13,-5,92*,nt,-20,MPTP abs DR=3.4*;MPTP counter DR=77*
O=c1[nH]c(=O)n(CCc2ccccc2)c(O)c1C=NC1CC1,3,-12,nt,nt,15,nt,
O=C(Nc1cc(Cl)cc(Cl)c1)N1Cc2ccccc2-n2nncc2C1,3,nt,nt,nt,nt,nt,
CC(C)=CCN1CC[C@@]2(C)c3cc(O)ccc3C[C@@H]1C2C (stereo not given in full),-1,nt,nt,nt,nt,nt,
OC1(c2ccc(Cl)cc2)CCN(Cc2c[nH]c3ccccc23)CC1,94*,30,nt,nt,nt,-16,MPTP abs DR=5.3*;MPTP counter DR=>80
OC(c1cccc(Cl)c1)(c1cccc(Cl)c1)C1CN2CCC1CC2 (stereo not given),72*,53,-1,100*,-45,-10,
CC(C)(C)c1ccc(CSc2cnn(C(C)(C)C)c(=O)c2Cl)cc1,92*,-12,nt,nt,-104,85*,
CN1CCN(c2cc(N3CCCCCC3)c(F)cc2[N+](=O)[O-])CC1,52*,13,0,99*,2,-6,MPTP abs DR=13*;MPTP counter DR=>80
CN1CCCC(C(=O)c2ccc(Cl)cc2)C1 (stereo not given),0,-1,0,45,8,nt,
CN1C(=O)/C(=C\c2ccc(N3CCCCCC3)cc2)C(=O)NC1=S,71*,-5,nt,nt,8,-10,MPTP abs DR=i;MPTP counter DR=57*
COc1ccc(N2CCN(CCCN)CC2)cc1,70*,29,3,-3,nt,-4,MPTP abs DR=i;MPTP counter DR=>80
Oc1ccc(C2NCc3ccccc3-n3cccc32)cc1Cl (stereo not given),84*!,-1,3,24,14,-15,MPTP abs DR=i;MPTP counter DR=>80
CCN1/C(=C/C=C/C2=[N+](CC)c3ccccc3C2(C)C)C(C)(C)c2ccccc21,+,nt,nt,nt,nt,92*,
CNCC(O)c1cccc(OC(=O)c2ccccc2C)c1 (stereo not given),61*,nt,3,23,nt,-5,MPTP abs DR=8.9*;MPTP counter DR=>80
CCC(C)n1c(O)c(C=Nc2cccc(C(F)(F)F)c2)c(=O)[nH]c1=S (stereo not given),3,4,-1,-8,7,nt,
CN(Cc1cccc(-c2ccncc2)c1)C(=O)Oc1ccccc1Cc1ccccc1,90*,nt,nt,nt,nt,114*,
Oc1c(Br)cc(Br)cc1Br,1,nt,nt,nt,nt,nt,
Cc1ccc(C[n+]2c(-c3ccc(C)cc3)cc(-c3ccc(C)cc3)cc2-c2ccc(C)cc2)cc1,93*,47,nt,nt,nt,116*,
CN(C)C1C(=O)C(C(N)=O)=C(O)C2(O)C(=O)C3=C(O)c4c(O)cccc4C(C)(O)C3C(O)C12 (stereo not given),0,-5,nt,nt,-12,nt,
CSc1ccc(C(=O)C2CCCN(Cc3cc4ccccc4[nH]3)C2)cc1 (stereo not given),58*,34,-1,88*,0,-8,MPTP abs DR=5.9*;MPTP counter DR=25*
CCCCn1c(O)c(C(CC)=NCc2ccc3c(c2)OCO3)c(=O)[nH]c1=O,68*,14,-4,14,-13,27*,
